Bioassay records deposited in PubChem BioAssay by several laboratories.
Sampled rows, rich in hits. Any-hit rate of the full collection: about 1.9%.
NR2E3 ag-1 – activates human photoreceptor nuclear receptor NR2E3. Q9Y5X4. inhibition of corepressor binding, % at 4.78 µM. AID 2300. GST-NR2E3/biotin-RetCOR TR-FRET, 1536-well. 320,000 compounds, 0.12% hits;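 active = percent inhibition above the cutoff of mean plus 3 SD of all tested compounds, set per screening campaign, cut at about 20% in these data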
Target sequence (Q9Y5X4 whole entry, looked up): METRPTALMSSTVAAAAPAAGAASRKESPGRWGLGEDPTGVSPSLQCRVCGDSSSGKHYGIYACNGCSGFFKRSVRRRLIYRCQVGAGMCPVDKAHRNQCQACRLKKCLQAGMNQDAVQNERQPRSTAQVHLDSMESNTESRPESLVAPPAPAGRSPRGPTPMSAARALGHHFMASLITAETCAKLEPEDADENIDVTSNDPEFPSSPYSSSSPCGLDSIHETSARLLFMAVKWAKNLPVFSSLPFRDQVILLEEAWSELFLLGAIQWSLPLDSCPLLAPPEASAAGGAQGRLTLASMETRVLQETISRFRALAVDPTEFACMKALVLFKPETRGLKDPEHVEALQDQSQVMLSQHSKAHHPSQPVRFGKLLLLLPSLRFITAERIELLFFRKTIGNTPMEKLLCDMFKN
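System: GST-tagged NR2E3 plus biotinylated RetCOR corepressor; Amount: 1.35 nM GST-tagged NR2E3 final; Dosing: single nominal compound dose of 4.8 µM; Schedule: 5 h incubation at 4 °C; Technique: TR-FRET with europium anti-GST and streptavidin-D2, 340 nm excitation; Controls: biotin wells as high control, 0.6% DMSO wells as low control.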
SKN-1 inh – inhibitors of C. elegans SKN-1; C. elegans VP596 Pgst-4::GFP/RFP ratio, acrylamide-induced, 24 h; 360,000 compounds, 0.49% hits; inhibition, % at 21.8 µM;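 active = interference check ratio from 0.5 to 1.5 plus GFP to RFP signal ratio inhibition reaching or exceeding a fixed threshold, cut at about 30% in these data, passing the limit was not always enough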
NR2E3 ag-2 – human photoreceptor-specific nuclear receptor agonism. AID 602229. 360,000 compounds, 0.35% hits. inhibition of corepressor binding, % at 3.98 µM. Q9Y5X4. CHO-S Gal4-NCOR/VP16-NR2E3 two-hybrid, luciferase;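 active = inhibition above the mean of all tested compounds plus 3 SD, cut at about 70% in these data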;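 also: higher means lower luciferase signal from less NR2E3 corepressor binding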
PG9 binder – binds the HIV-1 gp120 antibody PG9; TR-FRET gp120-PG9 antibody binding; inhibition, % at 6.7 µM; 360,000 compounds, 0.43% hits; in the data active = inhibition above about 8.5%
Rev-erbA mod – modulates human Rev-erb alpha binding to DNA; Rev-erbα–FITC-DNA binding, fluorescence polarization, 90 min; activity, % at 10 µM; 370,000 compounds, 0.79% hits;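 active = activity above about 14%, limit read from the data; passing the limit was not always enough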
MT1-MMP act inh – inhibitors of human MT1-MMP activation; HT1080 RFP-PRO-GFP cells, GFP/RFP ratio fluorescence, overnight; percent of plate control window, DMSO zero; GFP/RFP ratio change, % at 20 µM; 360,000 compounds, 0.061% hits; P50281;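 active = GFP/RFP ratio change of at least 30% with cell ATP level not reduced by more than half and red fluorescence within 50% of control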
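Assay system – RFP-PRO-GFP reporter HT1080 cells · Compound dosing – single dose of 20 µM compound, 1% DMSO final · Incubation – overnight compound exposure at 37 °C · Measure – GFP/RFP fluorescence ratio · Benchmarks – DMSO wells and RFP-L50D-GFP cells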
NR1D1 mod conf – confirmation of modulators of human Rev-erb alpha DNA binding | shares compounds with Rev-erbA mod | Rev-erb alpha FITC-DNA binding, fluorescence polarization, 90 min | activation, % at 25 µM | 3,000 compounds, 61% hits | AID 1259319;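 active = activation at or above a set limit, or at least 3 SD above the negative control mean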
RORg DNA counter – affects RORgamma DNA binding in a Rev-erb alpha counter-screen; shares compounds with Rev-erbA mod; purified RORgamma protein-FITC-DNA binding, fluorescence polarization; IC50, µM; 910 compounds, 8% hits; AID 1259320;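 active = Compounds whose fitted half-maximal concentration for disrupting protein-DNA binding is below 10 micromolar; the record names Rev-erb in its text, so the target is in doubt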
Numbers stand for hits; n = inactive; x = not tested or not shown.

SMILES	NR2E3 ag-1	SKN-1 inh	NR2E3 ag-2	PG9 binder	Rev-erbA mod	MT1-MMP act inh	NR1D1 mod conf	others
COc1ccc(Cn2c(-c3ccc(C)cc3)nc3c(c(=O)c4ccccc4n3C)c2=O)cc1	n	n	n	n	26.6	n	n
O=C(CCc1c[nH]c2ccccc12)NCCc1ccc(Cl)cc1	n	n	n	n	37	n	36	RORg DNA counter=n
O=C(CSc1ncnc2c(-c3ccc(Cl)cc3)nsc12)c1ccccc1	n	n	n	n	34	n	19
O=C(N[C@H](C(=O)N1CCC[C@H]1C(=O)NC1CCCC1)c1ccccc1)c1ccc(Cl)cc1Cl	x	x	x	n	n	x	x
CCOC(=O)c1sc(Nc2nc(C)cc(OC)n2)nc1C	n	n	n	n	15	n	n
O=C(NCCc1c[nH]c2ccccc12)OCc1cn(Cc2ccccc2Cl)nn1	x	x	x	x	n	x	x
COCCN1Cc2cc(C(=O)OC)c3c(c2C1=O)c1cc(OC)ccc1n3S(=O)(=O)c1ccc(C)cc1	x	x	x	n	n	x	x
S=c1[nH]c(-c2ccc(Br)cc2)cn1CCc1ccccc1	n	n	n	n	17	n	28
COc1ccccc1C(=O)Nc1ccc(Oc2ncnc3sc(-c4ccccc4)cc23)cc1	n	n	n	n	46	n	21
COc1ccc(CCn2c(C(C)C)nc3c(c(=O)c4ccccc4n3C)c2=O)cc1	n	n	n	x	x	n	x
NC(=O)c1sc2nc3c(c(-c4ccco4)c2c1N)CCC3	n	n	n	n	n	n	x
C(=C\c1ccccn1)/c1ccccn1	n	n	n	n	n	n	x
COCCn1c(=NC(=O)c2ccc3c(c2)OCCO3)sc2cc(S(N)(=O)=O)ccc21	n	n	n	n	29	n	38	RORg DNA counter=n
COCCn1c(-c2ccccc2)nc2c(c(=O)c3ccccc3n2C)c1=O	n	x	x	x	x	x	x
CCOC(=O)Cc1csc(/N=C/c2c(O)n(-c3ccc(C)c(C)c3)c(=O)c3ccccc23)n1	n	n	n	n	23	n	n
O=C1NCCc2onc(-c3ccc(Br)cc3)c21	x	n	n	n	n	n	x
O=S1(=O)c2ccc(N3CCCC3)cc2Oc2ccccc2CN1Cc1cn(Cc2cccc(F)c2)nn1	x	x	x	x	n	x	x
Clc1ccccc1-c1nn2c(-c3cc(-c4ccccc4)n[nH]3)nnc2s1	x	x	x	x	30	x	44	RORg DNA counter=n
CC(C)C[C@@H]1COc2cccc(N3CCC[C@H]3CO)c2S(=O)(=O)N1	x	n	n	n	n	n	x
Cc1cc(Br)cn2c(Cc3cccc(Cl)c3)c(-c3cccc(Cl)c3)nc12	x	n	n	n	23	n	13
CCOC(=O)c1cccc(-c2cc(C(=O)OC)c3n(c2=O)CCC3)c1	x	x	x	x	n	x	x
CC(=O)OCC(COC(C)=O)(CN1C(=O)c2ccccc2C1=O)CN1C(=O)c2ccccc2C1=O	x	x	x	n	n	x	x
CN1C(=O)/C(=C\c2ccccc2OCc2ccccc2)SC1=S	n	n	n	n	n	n	x
Cc1ccc(-c2cc(-c3nnc4sc(Cc5cccs5)nn34)[nH]n2)cc1	x	x	x	x	n	x	x
CCCCS(=O)(=O)N1CCCc2nc(C)c(C)cc21	x	x	x	n	n	x	x
SMILES	NR2E3 ag-1	SKN-1 inh	NR2E3 ag-2	PG9 binder	Rev-erbA mod	MT1-MMP act inh	NR1D1 mod conf	others
Cc1csc2nc(NC(=O)c3ccccc3)sc(=O)c12	n	n	n	n	24	n	n
COc1ccc(-c2cc3ncc(C(C)=O)c(C)n3n2)cc1	n	n	n	n	36	n	n
O=C(Nc1ccc(F)cc1F)C1CCCN1S(=O)(=O)c1cccnc1 (stereo unspecified)	x	x	x	x	n	x	x
NS(=O)(=O)c1ccc(CCNC(=O)c2ccc(Cn3c(=O)[nH]c4ccccc4c3=O)cc2)cc1	n	n	n	n	19.3	n	n
Cn1c(/C(C#N)=C(\O)c2ccc(Br)s2)nc2ccccc21	n	n	n	n	39	n	n
Cc1cc(=O)[nH]c2c(C)c(N)ccc12	n	n	n	n	n	n	x
CCCC1=Nc2cc(C(=O)NCCCN3CCN(C)CC3)ccc2Sc2ccccc21	n	n	n	n	n	n	x
CCN(CC)C(=O)CC[C@@H]1CC[C@]2(CCCN(Cc3cccnc3)C2)O1	x	x	x	x	n	x	x
COc1ccc(CCn2c(C)nc3c(c(=O)c4ccccc4n3C)c2=O)cc1	n	n	n	n	n	n	x
CC(C)(C)NC(=O)[C@H]1CCC2C3CCC4NC(=O)C=C[C@]4(C)C3CC[C@@]21C (stereo partly specified)	x	x	x	x	n	x	x
COc1ccc(-c2nnc(-c3cc4ccccc4oc3=O)o2)cc1	n	n	n	n	24	n	24
COc1ccccc1NC(=O)c1sc2ncn(Cc3ccc(C)cc3)c(=O)c2c1C	n	n	n	n	46	n	n
Cc1cc(N2CCN(c3cccc(C(F)(F)F)c3)CC2)n2ncnc2n1	n	n	n	n	n	n	x
Brc1ccccc1-n1nnc(-c2cccnc2)n1	n	n	n	n	n	n	x
N#C/C(=N\Nc1ccc([N+](=O)[O-])cc1)C(N)=S	n	39	n	n	35	n	29
COc1cc(OC)cc(-c2c(C#Cc3ccsc3)c3cc(-c4ccc5c(c4)OCO5)ccc3n2C)c1	x	n	n	n	26.1	n	26.3
Cc1cccc(C)c1OCC(=O)N[C@@H](Cc1ccccc1)[C@@H](O)C[C@H](Cc1ccccc1)NC(=O)[C@H](C(C)C)N1CCCNC1=O	x	x	x	x	n	x	x
COc1ccc(-c2c(C#Cc3ccsc3)c3cc(-c4ccc5c(c4)OCCO5)ccc3n2C)cc1	x	n	n	n	54.2	n	77.3	RORg DNA counter=3.42
Cc1ccnc(N2CCC(C(=O)Nc3ccc(Oc4ccccc4)cc3)CC2)n1	n	n	n	n	24.2	n	n
COc1ccc(C)cc1NC(=O)c1cnc2scc(C)n2c1=O	x	n	n	n	26.7	n	n
CC(C)COc1ccc(C(=O)Nc2ccc(NC(=O)c3ccco3)c(Cl)c2)cc1	n	n	n	n	n	n	x
COc1ccc(-c2cc(C(=O)OCC(=O)c3c(N)n(C)c(=O)n(C)c3=O)c3ccccc3n2)cc1	n	n	n	n	30.4	n	18.8
O=S1(=O)N[C@@H](Cc2ccccc2)COc2cc(N3CCCCC3)ccc21	x	x	x	n	n	x	x
CN(Cc1ccccc1)C(=O)c1cnc(Cc2c[nH]c3ccccc23)c(I)c1	x	n	n	n	16	n	n
CCCc1cc(=O)oc2cc(C)cc(OCC(=O)Nc3ccc(S(N)(=O)=O)cc3)c12	n	n	n	n	135.2	n	150.8	RORg DNA counter=n
